Measured values reported in ChEMBL document CHEMBL2321669, “Discovery, biological evaluation, and structure-activity and -selectivity relationships of 6'-substituted (E)-2-(benzofuran-3(2H)-ylidene)-N-methylacetamides, a novel class of potent and selective monoamine oxidase inhibitors” (J Med Chem, 2013).

Tests used:
[1] = target: T1, Amine oxidase [flavin-containing] A (Rattus norvegicus, UniProt P21396); test: Inhibition of MAO-A in Sprague-Dawley rat brain mitochondrial suspension using kynuramine as substrate incubated for 5 mins prior to substrate addition measured for 5 mins by spectrophotometry
T1 sequence (P21396 whole entry): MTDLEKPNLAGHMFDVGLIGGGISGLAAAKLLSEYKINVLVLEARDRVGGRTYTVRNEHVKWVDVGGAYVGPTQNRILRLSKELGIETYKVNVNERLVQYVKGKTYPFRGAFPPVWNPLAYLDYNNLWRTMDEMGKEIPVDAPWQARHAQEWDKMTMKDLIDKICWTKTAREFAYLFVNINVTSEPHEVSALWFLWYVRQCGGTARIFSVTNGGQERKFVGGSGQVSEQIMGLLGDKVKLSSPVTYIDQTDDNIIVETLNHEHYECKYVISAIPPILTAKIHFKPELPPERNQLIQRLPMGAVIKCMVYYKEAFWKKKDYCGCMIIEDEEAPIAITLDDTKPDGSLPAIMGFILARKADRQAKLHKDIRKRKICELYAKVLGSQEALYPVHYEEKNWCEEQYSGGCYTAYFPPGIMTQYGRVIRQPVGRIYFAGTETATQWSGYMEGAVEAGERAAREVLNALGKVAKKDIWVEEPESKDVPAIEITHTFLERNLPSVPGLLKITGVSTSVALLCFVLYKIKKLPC

[2] = target: T2, Amine oxidase [flavin-containing] B (Rattus norvegicus, UniProt P19643); test: Inhibition of MAO-B in Sprague-Dawley rat brain mitochondrial suspension using kynuramine as substrate incubated for 5 mins prior to substrate addition measured for 5 mins by spectrophotometry
T2 sequence (P19643 whole entry): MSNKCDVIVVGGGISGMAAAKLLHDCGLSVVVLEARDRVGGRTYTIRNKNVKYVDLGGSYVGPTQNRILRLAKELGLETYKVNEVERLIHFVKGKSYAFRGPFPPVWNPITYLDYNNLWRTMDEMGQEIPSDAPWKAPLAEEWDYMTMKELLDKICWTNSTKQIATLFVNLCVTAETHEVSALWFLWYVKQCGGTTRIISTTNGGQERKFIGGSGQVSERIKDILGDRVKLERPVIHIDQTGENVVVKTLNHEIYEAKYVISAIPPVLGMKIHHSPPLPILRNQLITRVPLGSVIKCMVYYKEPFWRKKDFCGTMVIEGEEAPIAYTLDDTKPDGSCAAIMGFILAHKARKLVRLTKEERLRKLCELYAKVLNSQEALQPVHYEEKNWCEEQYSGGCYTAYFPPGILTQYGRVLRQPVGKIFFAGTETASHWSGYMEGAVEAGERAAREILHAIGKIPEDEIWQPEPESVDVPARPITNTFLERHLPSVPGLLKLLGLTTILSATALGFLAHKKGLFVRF
In short: (§1)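 Crude brain mitochondria from male Sprague-Dawley rats (200–250 g), used at 1 mg/mL. Isoforms separated with clorgyline or (−)-L-deprenyl, both irreversible at 250 nM. 5 min preincubation with compound, final DMSO 5% (v/v). Kynuramine then added at 60 μM (KM), and 4-hydroxyquinoline formation was followed at 314 nm for 5 min. IC50 by nonlinear regression of inhibition vs −log concentration, or % inhibition at 10 or 20 μM. Mean of 2–3 independent experiments.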

[3] = target: T2, Amine oxidase [flavin-containing] B; test: Inhibition of MAO-B in Sprague-Dawley rat brain mitochondrial suspension using kynuramine as substrate at 10 uM incubated for 5 mins prior to substrate addition measured for 5 mins by spectrophotometry; in short: as §1
[4] = target: T1, Amine oxidase [flavin-containing] A; test: Ratio of moclobemide IC50 to compound IC50 for Sprague-Dawley rat brain MAO-A
[5] = target: T1, Amine oxidase [flavin-containing] A; test: Inhibition of MAO-A in Sprague-Dawley rat brain mitochondrial suspension using kynuramine as substrate at 10 uM incubated for 5 mins prior to substrate addition measured for 5 mins by spectrophotometry
In short: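 Male Sprague-Dawley rat brain (200–250 g) crude mitochondrial fraction, 1 mg/mL, stored at −40 °C in isotonic phosphate/KCl buffer pH 7.4. Selective irreversible inhibitors clorgyline and (−)-L-deprenyl (250 nM each) used to separate isoform activities. Test compound preincubated 5 min, final DMSO 5% (v/v). Kynuramine 90 μM (KM) added, 4-hydroxyquinoline formation read at 314 nm for 5 min. […] Mean of 2–3 independent experiments.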

[6] = target: T2, Amine oxidase [flavin-containing] B; test: Inhibition of MAO-B in Sprague-Dawley rat brain mitochondrial suspension using kynuramine as substrate at 20 uM incubated for 5 mins prior to substrate addition measured for 5 mins by spectrophotometry; in short: as §1

| Structure (SMILES) | IC50 [1] [nM] | inhibition at 10 µM [3] [%] | also measured |
| --- | --- | --- | --- |
| CNCc1cc(=O)oc2cc(OS(=O)(=O)c3cccc(Cl)c3)ccc12 | 5300 |  | IC50 [2]: 1700 nM |
| CNC(=O)/C=C1/COc2cc(OS(=O)(=O)c3ccc(C(C)=O)cc3)ccc21 | 29 | 0 |  |
| CNC(=O)/C=C1/COc2cc(OS(=O)(=O)c3ccc(OC)cc3)ccc21 | 11 | 0 |  |
| CNC(=O)/C=C1/COc2c1ccc(OS(=O)(=O)c1ccc(OC)cc1)c2C | 7 | 0 | Ratio IC50 [4]: 1000 |
| CNC(=O)/C=C1/COc2cc(OS(=O)(=O)CCC(F)(F)F)ccc21 | 9.1 | 17 |  |
| CNC(=O)/C=C1/COc2c1ccc(OS(=O)(=O)CCC(F)(F)F)c2C | 11 | 5 |  |
| CCNC(=O)/C=C1/COc2cc(OS(=O)(=O)c3cccc(Cl)c3)ccc21 | 4200 | 0 |  |
| CC(C)NC(=O)/C=C1/COc2cc(OS(=O)(=O)c3cccc(Cl)c3)ccc21 |  | 1 | inhibition at 10 µM [5]: 14% |
| CNC(=O)Cc1coc2cc(OS(=O)(=O)c3cccc(Cl)c3)ccc12 | 409 | 4 |  |
| CCNC(=O)Cc1coc2cc(OS(=O)(=O)c3cccc(Cl)c3)ccc12 |  | 0 | inhibition at 10 µM [5]: 31% |
| O=C1COc2cc(OS(=O)(=O)c3cccc(Cl)c3)ccc21 |  | 0 | inhibition at 10 µM [5]: 17% |
| CNC(=O)/C=C1/COc2cc(OCc3cccc(Cl)c3)ccc21 | 427 |  | IC50 [2]: 36 nM |
| CNC(=O)Cc1coc2cc(OCc3cccc(Cl)c3)ccc12 | 3100 |  | IC50 [2]: 284 nM |
| CNC(=O)Cc1cc(=O)oc2cc(OS(=O)(=O)c3cccc(Cl)c3)ccc12 | 111 |  | IC50 [2]: 8300 nM |
| CNC(=O)c1cc(=O)oc2cc(OS(=O)(=O)c3cccc(Cl)c3)ccc12 |  | 9 | inhibition at 10 µM [5]: 8% |
| NCc1cc(=O)oc2cc(OS(=O)(=O)c3cccc(Cl)c3)ccc12 | 997 |  | IC50 [2]: 3300 nM |
| CNC(=O)/C=C1/COc2cc(OS(=O)(=O)c3ccccc3)ccc21 | 34 | 0 |  |
| CNC(=O)/C=C1/COc2cc(OS(=O)(=O)c3cccc(Cl)c3)ccc21 | 41 | 0 |  |
| CNC(=O)/C=C1/COc2cc(OS(=O)(=O)c3cccc(F)c3)ccc21 | 41 |  | inhibition at 20 µM [6]: 6% |
| CNC(=O)/C=C1/COc2cc(OS(=O)(=O)c3cccc(C#N)c3)ccc21 | 19 | 0 |  |
| CNC(=O)/C=C1/COc2cc(OS(=O)(=O)c3ccc(Cl)cc3)ccc21 | 12 | 6 |  |
| CNC(=O)/C=C1/COc2cc(OS(=O)(=O)c3ccc(C#N)cc3)ccc21 | 45 |  | inhibition at 20 µM [6]: 10% |
| CNC(=O)/C=C1/COc2cc(OS(=O)(=O)c3ccc([N+](=O)[O-])cc3)ccc21 | 37 | 13 |  |
| CNC(=O)/C=C1/COc2cc(OS(=O)(=O)c3ccc(S(C)(=O)=O)cc3)ccc21 | 19 | 0 |  |
| CNC(=O)/C=C1/COc2cc(OS(=O)(=O)c3ccc(Cl)s3)ccc21 | 16 | 6 |  |
| CNC(=O)/C=C1/COc2c1ccc(OS(=O)(=O)c1ccccc1)c2C | 9.8 | 5 |  |
| CNC(=O)/C=C1/COc2c1ccc(OS(=O)(=O)c1cccc(Cl)c1)c2C | 24 | 2 |  |
| CNC(=O)/C=C1/COc2c1ccc(OS(=O)(=O)c1ccc(C#N)cc1)c2C | 15 | 6 |  |
| O=C(NCCN1CCOCC1)c1ccc(Cl)cc1 [MOCLOBEMIDE] |  | 0 |  |
